Measured values as given in ChEMBL document CHEMBL1156462, “Seco-pregnane steroids target the subgenomic RNA of alphavirus-like RNA viruses” (Proc Natl Acad Sci U S A, 2007).
The source made the active and inactive calls. The rule behind the calls is not given here.

Key:
[1] = Selectivity index, ratio of CC50 for hamster BHK21 cells to EC50 for Sindbis virus XJ160; type: toxicity, cell-based, BHK-21; details: read-out: Ratio CC50/EC50
How it was run: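 SINV XJ-160 at 2 × 10⁵ pfu/ml was premixed with compound for 15 min. It was then adsorbed 1 h to BHK-21 cells, MOI 0.01, in quadruplicate. Cells were washed and kept in DMEM/5% FBS at 37°C. CC50 was 50% inhibition of uninfected BHK-21 proliferation. Index = CC50/EC50.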

Tobacco mosaic virus [2] = assay: Inhibition of TMV U1 multiplication in tobacco BY2 protoplast at 10 nM assessed as local lesion size on Chenopodium quinoa leaves by local lesion assay; type: functional
Tobacco mosaic virus [3] = assay: Decrease in TMV U1 coat protein level in TMV infected tobacco BY2 protoplast at 50 nM by Western blot analysis; type: functional, organism-based
How it was run: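 BY-2 protoplasts (5 ml, 1.5 × 10⁶/ml) infected with TMV pretreated with compound; total protein extracted and coat protein detected by Western blot.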

Sindbis virus [4] = assay: Reduction of Sindbis virus infection-induced mortality rate in newborn BALB/c mouse assessed as long term survivors at 100 mg/kg; type: functional
How it was run: (§1)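 Newborn BALB/c mice, 2–3 days old, ≈2 g, were inoculated intracerebrally with 20 μl medium holding 100 × LD50 SINV. Compound (20 μl, 5, 50 or 100 mg/kg BW) was mixed into the inoculum. There were 11 mice per group, counted at 3–7 days. Virus-alone and compound-alone controls were included.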

Sindbis virus [5] = assay: Reduction of mortality rate in Sindbis virus-infected newborn BALB/c mouse assessed as long term survivors at 5 mg/kg; type: functional; how it was run: as §1
Measles morbillivirus = assay: Antiviral activity against measles virus in Veto cells assessed as inhibition of virus-induced cytopathogenicity; type: functional, organism-based
How it was run: (§2)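 Cells seeded at 2 × 10⁵ per well 24 h before use (BHK-21 for GETV, H9 for HIV, CIK for Reovirus, 983A for adenovirus, Veto for measles virus). Infected at a dose giving 100% cytopathic effect at 3 dpi; virus premixed with compound at final 100, 50, 10, 3, 2, 1.5, 1, 0 nM. Infected and uninfected untreated controls on each plate.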

Tobacco mosaic virus [6] = assay: Antiviral activity against TMV U1 infected Nicotiana tabacum cv K326 plant leaves assessed as inhibition of systemic virus infection; type: functional, organism-based
[7] = Selectivity index, ratio of CC50 for BHK21 cells to EC50 for Getah virus; type: toxicity, cell-based, BHK-21; details: hamster, read-out: Ratio CC50/EC50
How it was run: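 Getah virus was tested on BHK-21 cells seeded at 2 × 10⁵ per well 24 h before use, infected at a dose giving 100% CPE at 3 dpi. Compound was premixed with virus at final 100–0 nM. EC50 was taken as 50% inhibition of cytopathogenicity. Index = 50% cytotoxicity concentration/EC50.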

Sindbis virus [8] = assay: Antiviral activity against Sindbis virus XJ160 in BHK21 cells assessed as reduction of virus-induced cytopathic effect after 24 hrs; type: functional, organism-based; details: BHK-21
How it was run: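 SINV XJ-160 (2 × 10⁵ pfu/ml, thrice plaque-purified) treated with compound for 15 min, adsorbed 1 h to BHK-21 cells at MOI 0.01 in quadruplicate; washed, fresh DMEM with 5% FBS added, cells kept at 37°C, 5% CO₂. Cytopathic morphology scored by light microscopy at 24 hpi.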

Tobacco mosaic virus [9] = assay: Reduction of coat protein sgRNA level in TMV U1 infected tobacco BY2 protoplast at 50 nM administered after 4 hrs postinfection; type: functional, organism-based
How it was run: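 BY-2 protoplasts infected with TMV supplemented with compound up to 50 nM; total RNA extracted by TRIzol 4 h after infection, and CP sgRNA, I₂ sgRNA and genomic RNA detected by Northern blot with CP gene probe, 28S rRNA as loading control.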

Tobacco mosaic virus [10] = assay: Inhibition of TMV U1 multiplication in tobacco BY2 protoplast at 40 nM assessed as inhibition of local lesions on Chenopodium quinoa leaves by local lesion assay after 3 days postinfection; type: functional; details: U1, 72 h
How it was run: (§3)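 TMV premixed with compound at a range of concentrations used to inoculate tobacco BY-2 protoplasts; virus multiplication then assayed by counting local lesions on the local lesion host Chenopodium quinoa.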

[11] = system: Japanese encephalitis virus; assay: Antiviral activity against Japanese encephalitis virus in C6 cells assessed as inhibition of virus-induced cytopathogenicity; type: functional, organism-based
Getah virus = assay: Antiviral activity against Getah virus in BHK21 cells assessed as inhibition of virus-induced cytopathogenicity; type: functional, organism-based; details: BHK-21; how it was run: as §2
Tobacco mosaic virus [12] = assay: Inhibition of TMV U1 replication in tobacco BY2 protoplast by local lesion assay using Chenopodium quinoa leaves; type: functional, organism-based; how it was run: as §3
Sindbis virus [13] = assay: Antiviral activity against Sindbis virus in BHK21 cells assessed as inhibition of virus-induced cytopathogenicity; type: functional, organism-based; details: BHK-21
Tobacco mosaic virus [14] = assay: Inhibition of coat protein sgRNA accumulation in TMV U1 infected Nicotiana tabacum cv K326 plant leaves at 50 nM by Northern blot; type: functional, organism-based
How it was run: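 N. tabacum cv. K326 leaves inoculated with TMV with or without 50 nM compound; inoculated and upper uninoculated leaves collected at 5 dpi. TRIzol total RNA probed with CP gene sequence by Northern blot, 28S rRNA as loading control.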

Tobacco mosaic virus [15] = assay: Inhibition of TMV U1 multiplication in tobacco BY2 protoplast at 20 nM assessed as local lesion size on Chenopodium quinoa leaves by local lesion assay; type: functional

For `CO[C@@H]1C[C@H](O[C@H]2CC[C@@]3(C)C(=CC[C@H]4C(=O)OC5CO[C@]6(C)OC=C(CC[C@@H]43)[C@H]56)C2)O[C@H](C)[C@H]1O[C@H]1C[C@H](O)[C@H](O[C@@H]2C[C@@H](OC)[C@H](O[C@@H]3O[C@H](CO)[C@@H](O[C@@H]4O[C@H](CO)[C@@H](O)[C@H](O)[C@H]4O)[C@H](O)[C@H]3O)[C@@H](C)O2)[C@@H](C)O1` (some centres not stated) [PANICULATUMOSIDE C], the selectivity ratio [1] was 11000, the Activity (Tobacco mosaic virus [2]) was 2.4 mm and the Activity (Tobacco mosaic virus [3]) was “Active”. The Activity (Sindbis virus [4]) was 100%, the Activity (Sindbis virus [5]) was 18% and the EC50 (Measles morbillivirus) was > 25000 nM. The Activity (Tobacco mosaic virus [6]) was “Active”, the selectivity ratio [7] was 16500 and the Activity (Sindbis virus [8]) was “Dose-dependent effect”. For the same compound, the Activity (Tobacco mosaic virus [9]) was “Active”, the inhibition at 0.04 µM (Tobacco mosaic virus [10]) was 93% and the EC50 [11] was > 25000 nM. The EC50 (Getah virus) was 1 nM, the IC50 (Tobacco mosaic virus [12]) was 25 nM and the EC50 (Sindbis virus [13]) was 1.5 nM. For the same compound, the Activity (Tobacco mosaic virus [14]) was “Active” and the Activity (Tobacco mosaic virus [15]) was 1.6 mm.
